Measured values: publication PMC10842602 (Bioorganic & medicinal chemistry, 2023)

What was measured:
[1] = target: T1, WT human SLACK (Homo sapiens, UniProt Q5JUK3); experiment: Tl+ flux assay in HEK-293 cells stably expressing WT human SLACK; assay type: cell-based; details: for IC50 / EC50: CRC; for Mode: Tl+ flux, HEK-293 cells expressing WT SLACK
T1 sequence (Q5JUK3 1-1235 isoform Q5JUK3-3): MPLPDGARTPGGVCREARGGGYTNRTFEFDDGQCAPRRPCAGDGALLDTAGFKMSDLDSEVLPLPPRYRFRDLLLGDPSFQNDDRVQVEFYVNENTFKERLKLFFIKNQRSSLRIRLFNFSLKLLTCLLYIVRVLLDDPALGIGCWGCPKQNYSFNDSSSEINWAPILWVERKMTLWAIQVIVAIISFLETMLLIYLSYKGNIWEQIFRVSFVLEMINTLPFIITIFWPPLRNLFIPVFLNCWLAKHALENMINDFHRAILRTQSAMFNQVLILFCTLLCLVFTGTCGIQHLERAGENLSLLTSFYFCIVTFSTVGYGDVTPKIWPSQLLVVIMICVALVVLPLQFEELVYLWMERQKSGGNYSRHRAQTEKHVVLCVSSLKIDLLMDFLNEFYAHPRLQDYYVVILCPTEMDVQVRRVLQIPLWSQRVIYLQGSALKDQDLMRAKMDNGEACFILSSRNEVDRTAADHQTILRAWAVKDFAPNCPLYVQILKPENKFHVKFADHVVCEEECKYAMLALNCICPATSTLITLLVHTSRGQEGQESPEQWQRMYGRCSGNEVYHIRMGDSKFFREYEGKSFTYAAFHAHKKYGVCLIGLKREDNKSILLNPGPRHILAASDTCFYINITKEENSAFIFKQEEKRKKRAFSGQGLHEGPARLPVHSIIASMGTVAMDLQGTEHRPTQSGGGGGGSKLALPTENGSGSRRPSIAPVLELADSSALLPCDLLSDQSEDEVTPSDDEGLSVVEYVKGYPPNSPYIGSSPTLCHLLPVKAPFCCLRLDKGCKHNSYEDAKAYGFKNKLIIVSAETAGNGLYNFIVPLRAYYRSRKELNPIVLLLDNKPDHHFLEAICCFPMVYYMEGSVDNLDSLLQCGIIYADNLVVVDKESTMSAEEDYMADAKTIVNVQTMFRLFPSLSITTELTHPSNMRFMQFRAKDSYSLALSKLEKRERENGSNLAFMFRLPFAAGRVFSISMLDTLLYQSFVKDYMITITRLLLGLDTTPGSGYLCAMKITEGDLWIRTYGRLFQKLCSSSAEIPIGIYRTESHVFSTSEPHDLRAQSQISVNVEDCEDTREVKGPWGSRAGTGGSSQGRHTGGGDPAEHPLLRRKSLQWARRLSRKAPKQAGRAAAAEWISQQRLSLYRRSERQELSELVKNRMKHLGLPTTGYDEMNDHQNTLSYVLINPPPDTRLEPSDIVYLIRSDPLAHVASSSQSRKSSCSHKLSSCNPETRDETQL
Outline: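 Stably transfected HEK-293 cells expressing wild-type human SLACK; thallium flux read-out. IC50 or EC50 taken from concentration-response curves, and each compound classed as inhibitor, activator or not active. Efficacy is the response amplitude at 30 μM test compound, as a percentage of the maximum response to a reference SLACK inhibitor (for inhibitors) or loxapine (for activators).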

[2] = target: Maxi-K (Slo1 α1/β3) (Homo sapiens, UniProt Q12791); experiment: Tl+ flux assay in HEK-293 cells expressing Maxi-K; assay type: cell-based; details: CRC
Chain of Maxi-K (Slo1 α1/β3) (Q12791 whole entry, species assumed): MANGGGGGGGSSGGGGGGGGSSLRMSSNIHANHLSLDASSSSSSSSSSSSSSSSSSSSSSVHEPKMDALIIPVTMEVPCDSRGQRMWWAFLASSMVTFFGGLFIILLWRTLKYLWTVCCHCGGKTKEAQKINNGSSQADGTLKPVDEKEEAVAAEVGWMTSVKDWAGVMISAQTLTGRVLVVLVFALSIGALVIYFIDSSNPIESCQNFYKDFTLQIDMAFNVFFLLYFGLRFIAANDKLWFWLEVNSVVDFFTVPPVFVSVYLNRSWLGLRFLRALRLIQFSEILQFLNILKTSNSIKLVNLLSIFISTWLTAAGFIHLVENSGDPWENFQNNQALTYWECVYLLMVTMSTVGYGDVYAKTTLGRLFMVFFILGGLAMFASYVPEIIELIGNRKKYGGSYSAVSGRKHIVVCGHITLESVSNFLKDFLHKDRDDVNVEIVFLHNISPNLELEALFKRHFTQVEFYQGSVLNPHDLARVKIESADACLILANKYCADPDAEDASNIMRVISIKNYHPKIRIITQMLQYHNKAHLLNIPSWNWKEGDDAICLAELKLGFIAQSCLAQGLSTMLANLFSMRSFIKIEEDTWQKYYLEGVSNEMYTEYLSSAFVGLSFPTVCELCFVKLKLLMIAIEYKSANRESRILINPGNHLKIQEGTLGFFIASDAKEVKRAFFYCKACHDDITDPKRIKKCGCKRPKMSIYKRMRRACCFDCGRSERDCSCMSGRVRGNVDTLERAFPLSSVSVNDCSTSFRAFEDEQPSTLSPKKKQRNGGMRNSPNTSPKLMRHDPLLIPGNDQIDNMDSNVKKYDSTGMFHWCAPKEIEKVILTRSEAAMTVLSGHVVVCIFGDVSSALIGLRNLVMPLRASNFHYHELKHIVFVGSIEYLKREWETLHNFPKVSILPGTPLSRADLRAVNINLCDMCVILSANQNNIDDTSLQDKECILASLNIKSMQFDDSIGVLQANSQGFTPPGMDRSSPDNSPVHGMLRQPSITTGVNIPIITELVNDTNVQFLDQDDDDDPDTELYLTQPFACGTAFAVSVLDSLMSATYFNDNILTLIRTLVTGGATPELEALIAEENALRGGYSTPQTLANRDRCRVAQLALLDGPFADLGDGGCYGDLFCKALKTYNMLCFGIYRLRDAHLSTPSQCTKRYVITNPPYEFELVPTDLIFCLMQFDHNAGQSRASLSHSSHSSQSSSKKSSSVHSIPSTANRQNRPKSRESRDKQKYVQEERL
Chain of Maxi-K (Slo1 α1/β3) (Q9NPA1 whole entry partner, species assumed): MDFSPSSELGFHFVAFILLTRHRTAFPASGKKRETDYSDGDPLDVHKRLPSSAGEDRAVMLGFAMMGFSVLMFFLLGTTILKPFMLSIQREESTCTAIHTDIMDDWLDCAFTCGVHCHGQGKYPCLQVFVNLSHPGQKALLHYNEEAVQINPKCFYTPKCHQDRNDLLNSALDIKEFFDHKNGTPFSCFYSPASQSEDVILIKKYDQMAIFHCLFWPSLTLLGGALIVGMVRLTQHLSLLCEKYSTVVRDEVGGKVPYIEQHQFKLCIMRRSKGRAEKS

[3] = IC50 for compounds of mode Inh (also cells printed Inactive)

SMILES	IC50 / EC50 [1, 3]	IC50 / EC50 ([1]; EC50 for compounds of mode Act)	further results
CC(C)Oc1ccccc1S(=O)(=O)N1CC(c2nc(-c3ccsc3)no2)C1 [Compound 27, 5-(1-((2-Isopropoxyphenyl)sulfonyl)azetidin-3-yl)-3-(thiophen-3-yl)-1,2,4-oxadiazole]	3.7 µM		Maxi-K (Slo1 α1/β3) IC50 [2]: inactive
CCOc1ccccc1S(=O)(=O)N1CC(c2nc(-c3ccc(F)cc3)no2)C1 [Compound 43, 5-(1-((2-Ethoxyphenyl)sulfonyl)azetidin-3-yl)-3-(4-fluorophenyl)-1,2,4-oxadiazole]	3.2 µM		Maxi-K (Slo1 α1/β3) IC50 [2]: inactive
CCOc1ccccc1S(=O)(=O)N1CC(c2nc(-c3ccco3)no2)C1 [Compound 63, 5-(1-((2-Ethoxyphenyl)sulfonyl)azetidin-3-yl)-3-(furan-2-yl)-1,2,4-oxadiazole]	>10 µM		
CCOc1ccccc1S(=O)(=O)N1CC(c2nc(-c3ccccn3)no2)C1 [Compound 64, 5-(1-((2-Ethoxyphenyl)sulfonyl)azetidin-3-yl)-3-(pyridin-2-yl)-1,2,4-oxadiazole]	Inactive		Mode [1]: Inactive
CCOc1ccccc1S(=O)(=O)N1CC(c2nc(-c3cccnc3)no2)C1 [Compound 65, 5-(1-((2-Ethoxyphenyl)sulfonyl)azetidin-3-yl)-3-(pyridin-3-yl)-1,2,4-oxadiazole]	Inactive		Mode [1]: Inactive
CCOc1ccccc1S(=O)(=O)N1CC(c2nc(-c3ccncc3)no2)C1 [Compound 66, 5-(1-((2-Ethoxyphenyl)sulfonyl)azetidin-3-yl)-3-(pyridin-4-yl)-1,2,4-oxadiazole]	Inactive		Mode [1]: Inactive
CCOc1ccccc1S(=O)(=O)N1CC(c2nc(-c3ccc(F)cn3)no2)C1 [Compound 67, 5-(1-((2-Ethoxyphenyl)sulfonyl)azetidin-3-yl)-3-(5-fluoropyridin-2-yl)-1,2,4-oxadiazole]	Inactive		Mode [1]: Inactive
CCOc1ccccc1S(=O)(=O)N1CC(c2nc(-c3ncccn3)no2)C1 [Compound 68, 5-(1-((2-Ethoxyphenyl)sulfonyl)azetidin-3-yl)-3-(pyrimidin-2-yl)-1,2,4-oxadiazole]	Inactive		Mode [1]: Inactive
CCOc1ccccc1S(=O)(=O)N1CC(C)(c2nc(-c3ccc(F)cc3)no2)C1 [Compound 69]		4.0 µM	
CCOc1ccccc1S(=O)(=O)N1CC(F)(c2nc(-c3ccc(F)cc3)no2)C1 [Compound 70]	9.2 µM		
CCOc1ccccc1S(=O)(=O)C1CN(c2nc(-c3ccc(F)cc3)no2)C1 [Compound 71]	>10 µM		
CCOc1ccccc1S(=O)(=O)[C@H]1C[C@@H](c2nc(-c3ccc(F)cc3)no2)C1 [Compound 73a]	Inactive		Mode [1]: Inactive
CCOc1ccccc1S(=O)(=O)[C@H]1C[C@H](c2nc(-c3ccc(F)cc3)no2)C1 [Compound 73b]	>10 µM		
CCOc1ccccc1S(=O)(=O)N1CC[C@@H](c2nc(-c3ccc(F)cc3)no2)C1 [Compound 74]	>10 µM		
CCOc1ccccc1S(=O)(=O)N1CC[C@H](c2nc(-c3ccc(F)cc3)no2)C1 [Compound 75]	>10 µM		
CCOc1ccccc1S(=O)(=O)N1CCC(c2nc(-c3ccc(F)cc3)no2)CC1 [Compound 76]	4.9 µM		Maxi-K (Slo1 α1/β3) IC50 [2]: inactive
CCOc1ccccc1S(=O)(=O)c1ccc(-c2nc(-c3ccc(F)cc3)no2)cc1 [Compound 77]	Inactive		Mode [1]: Inactive
CCOc1ccccc1S(=O)(=O)N1CC(c2nnc(-c3ccc(F)cc3)o2)C1 [Compound 81]		>10 µM	
CCOc1ccccc1S(=O)(=O)N1CC(c2nnc(-c3ccc(F)cc3)[nH]2)C1 [Compound 86]		>10 µM	
CCOc1ccccc1S(=O)(=O)N1CC(c2cc(-c3ccc(F)cc3)no2)C1 [Compound 92]	Inactive		Mode [1]: Inactive
CCOc1ccccc1S(=O)(=O)N1CC(c2cn(-c3ccc(F)cc3)nn2)C1 [Compound 95]		>10 µM	

SMILES	IC50 / EC50 [1, 3]	IC50 / EC50 ([1]; EC50 for compounds of mode Act)	further results
CCOc1ccccc1S(=O)(=O)N1CC(c2ncc(-c3ccc(F)cc3)o2)C1 [Compound 97]		10 µM	
CCOc1ccccc1S(=O)(=O)N1CC(c2nc(-c3ccc(F)cc3)c[nH]2)C1 [Compound 99]		4.1 µM	
CCOc1ccccc1S(=O)(=O)N1CC(c2nc(-c3ccc(F)cc3)cn2C)C1 [Compound 100]	>10 µM		
CCOc1ccccc1S(=O)(=O)N1CC(c2noc(-c3ccc(F)cc3)n2)C1 [Compound 101]	>10 µM		
CCOc1ccccc1S(=O)(=O)N1CC(c2cc(-c3ccc(F)cc3)on2)C1 [Compound 102]	Inactive		Mode [1]: Inactive
CCOc1ccccc1S(=O)(=O)N1CC(c2cc(-c3ccc(F)cc3)n[nH]2)C1 [Compound 103]		>10 µM	
O=S(=O)(c1ccccc1OCC1CCC1)N1CC(c2nc(-c3ccc(F)cc3)no2)C1 [Compound 110, 5-(1-((2-(Cyclobutylmethoxy)phenyl)sulfonyl)azetidin-3-yl)-3-(4-fluorophenyl)-1,2,4-oxadiazole]	9.3 µM		
CCOc1ncccc1S(=O)(=O)N1CC(c2nc(-c3ccc(F)cc3)no2)C1 [Compound 111]	>10 µM		
O=S(=O)(c1ccccc1OCC1CC1)N1CC(c2nc(-c3ccc(F)cc3)no2)C1 [Compound 114, 5-(1-((2-(Cyclopropylmethoxy)phenyl)sulfonyl)azetidin-3-yl)-3-(4-fluorophenyl)-1,2,4-oxadiazole]	6.0 µM		
O=S(=O)(c1ccccc1OC1COC1)N1CC(c2nc(-c3ccc(F)cc3)no2)C1 [Compound 115, 3-(4-Fluorophenyl)-5-(1-((2-(oxetan-3-yloxy)phenyl)sulfonyl)azetidin-3-yl)-1,2,4-oxadiazole]		2.5 µM	
O=S(=O)(c1ccccc1OC1CCCC1)N1CC(c2nc(-c3ccc(F)cc3)no2)C1 [Compound 116, 5-(1-((2-(cyclopentyloxy)phenyl)sulfonyl)azetidin-3-yl)-3-(4-fluorophenyl)-1,2,4-oxadiazole]	5.8 µM		
O=S(=O)(c1ccccc1N1CCCC1)N1CC(c2nc(-c3ccc(F)cc3)no2)C1 [Compound 117, 3-(4-Fluorophenyl)-5-(1-((2-(pyrrolidin-1-yl)phenyl)sulfonyl)azetidin-3-yl)-1,2,4-oxadiazole]	8.9 µM		
O=S(=O)(c1ccccc1N1CCCCC1)N1CC(c2nc(-c3ccc(F)cc3)no2)C1 [Compound 118, 3-(4-Fluorophenyl)-5-(1-((2-(piperidin-1-yl)phenyl)sulfonyl)azetidin-3-yl)-1,2,4-oxadiazole]	>10 µM		
O=S(=O)(c1cccc2ccoc12)N1CC(c2nc(-c3ccc(F)cc3)no2)C1 [Compound 120, 5-(1-(Benzofuran-7-ylsulfonyl)azetidin-3-yl)-3-(4-fluorophenyl)-1,2,4-oxadiazole]		2.3 µM	
O=S(=O)(c1cccn2ccnc12)N1CC(c2nc(-c3ccc(F)cc3)no2)C1 [Compound 125]		>10 µM	
Cc1cn2cccc(S(=O)(=O)N3CC(c4nc(-c5ccc(F)cc5)no4)C3)c2n1 [Compound 126]		>10 µM	
O=S(=O)(c1cccn2ncnc12)N1CC(c2nc(-c3ccc(F)cc3)no2)C1 [Compound 129]		>10 µM	
Cc1nc2c(S(=O)(=O)N3CC(c4nc(-c5ccc(F)cc5)no4)C3)cccn2n1 [Compound 130]		>10 µM	
O=S(=O)(c1cccn2cnnc12)N1CC(c2nc(-c3ccc(F)cc3)no2)C1 [Compound 132]		>10 µM	
Cc1nnc2c(S(=O)(=O)N3CC(c4nc(-c5ccc(F)cc5)no4)C3)cccn12 [Compound 133]	Inactive		Mode [1]: Inactive
